In ChEMBL document CHEMBL4513216, “Probing the Open Global Health Chemical Diversity Library for Multistage-Active Starting Points for Next-Generation Antimalarials” (ACS Infect Dis, 2020):

Test: Toxicity liver stage against HepG2, at 10uM
Assay type: cell-based
Set-up: test concentration 10 uM, cell line HepG2-A16-CD81EGFP
Details: human, HepG2-A16-CD81EGFP cells; read-out: INHIBITION
In short: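 Uninfected HepG2-A16-CD81EGFP cells, 3 × 10^3 per well, 1536-well, plated on prespotted compound at 10 μM final, parasite-free screening media added to match infected plates; puromycin 10 μM positive, DMSO 0.5% negative; run in parallel with 48 h PbLuc assay at 37 °C, 5% CO2; viability by CellTiter-Glo luminescence, normalized to controls.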

| SMILES | cytotoxicity at 10 µM [%] |
| --- | --- |
| CS(=O)(=O)c1ccc(CNC[C@H]2COCc3nc4cccnc4n32)cc1 | -0.505 |
| CC(=O)N1N=C(c2ccncc2)OC1C(=O)N(C)CCc1ccccc1 (stereo unspecified) | 12.9 |
| O=C(NCC(Cc1cccc(F)c1)N1CCCC1=O)C1CCCC1 (stereo unspecified) | 1.39 |
| CN(C)CC(=O)N1CC[C@H]2OCC[C@@]2(COCC2CC2)C1 | 0.165 |
| Cc1cccc(N2CC[C@H]3[C@H]2CCN3C(=O)c2cnn(C)c2)n1 | 1.24 |
| COCCC(=O)N1CC[C@@H](N2CCN(C)CC2)[C@@H]1Cc1ccccc1 | 7.7 |
| CCN1C(=O)C2(CCOCC2)c2cc(NC(=O)c3cnoc3C)ccc21 | -2.54 |
| Cn1c(N)c2c(=O)n(C)c(-c3ccccc3)cc2c(C#N)c1=O | 1.57 |
| Cn1nc(CNC(=O)c2ccc(Cl)cc2)c2c1CCOC2 | 5.86 |
| Cc1ccc(CNC(=O)c2ccc(F)cc2)o1 | -3.35 |
| CCn1ccc(-c2cc(C(=O)O)n3ncc(Br)c3n2)n1 | -4.81 |
| Cn1ncc(C(=O)N2CCOCC2)c1Cl | 8.93 |
| CN(C)C(=O)c1c[nH]nc1C1CCN(S(=O)(=O)c2cccc(Cl)c2)CC1 | 1.22 |
| CCOC(=O)[C@H]1CNC[C@@H]1C(=O)OCC | 6.1 |
| Cc1cc(C2CCCN2C(=O)c2cnn(C)c2)on1 (stereo unspecified) | -1.85 |
| CC(C)C(C)(CNC(=O)OC(C)(C)C)NC(=O)c1cnccn1 (stereo unspecified) | -6.62 |
| CC(C)c1cnc(CN2CCCS2(=O)=O)o1 | 10.6 |
| O=c1[nH]nc(SCC2CCCCO2)n1C1CC1 (stereo unspecified) | 2.14 |
| CC(NCc1ccc(-c2ccc(Cl)cc2)o1)c1nnc2n1CCC2 (stereo unspecified) | -2.04 |
| Cc1nc(C2(NCC(=O)NCc3cccs3)CCCCC2)no1 | 1.17 |
| Cc1ncc2c(n1)CN(Cc1nc3c(F)cccc3[nH]1)CC2 | -4.74 |

| SMILES | cytotoxicity at 10 µM [%] |
| --- | --- |
| CCOc1cccc(COC(=O)c2scnc2C)n1 | -0.966 |
| COC(=O)C(C)(C)C(C)(C)NC(=O)Nc1nnc(-c2ccccn2)s1 | 9.15 |
| N#Cc1nccnc1N1CCC(Cc2ccccc2)C1 (stereo unspecified) | -8.68 |
| COC(=O)CN(C(=O)c1ccc(-n2ccnc2)cc1)C1CCCC1 | -7.28 |
| O=C(C1COc2ccccc2C1)N(CCO)Cc1ccccc1 (stereo unspecified) | 4.58 |
| NC(=O)C1CCN(C(=O)c2ccc(Sc3ccccn3)cc2)CC1 | 9.48 |
| Cc1cc(C(=O)NCC2(C(N)=O)CCOCC2)nn1C(C)(C)C | -16.6 |
| CC(C(=O)N1CCc2sccc2C1)N1CCCN(C2CC2)CC1 (stereo unspecified) | 3.86 |
| CCC(C)NC(=O)c1ccc(-c2ccco2)[nH]c1=O (stereo unspecified) | -5.05 |
| CCC(=O)N1CCCN(C(=O)c2cc(C)cc(Br)c2O)CC1 | 7.12 |
| CCn1nc(C)c(S(=O)(=O)N(C)c2ccc(Cl)cn2)c1C | -2.13 |
| O=C(c1ccoc1)N1CCCn2nnc(COCC3CC3)c2C1 | -68.5 |
| Cc1cc(C)nc(CN(C)c2nc(C3CCCC3)nc3c2cnn3C)c1 | 12.4 |
| CSc1ccccc1NC(=O)CCC(=O)N(C)C1CCN(C)CC1 | -2.91 |
| Cc1cnc(NC(C)Cc2cnccn2)nc1N(C)C (stereo unspecified) | 0.342 |
| CC(C)c1noc(C2CCCN2C(=O)Cc2cn3ccsc3n2)n1 (stereo unspecified) | 4.52 |
| Cn1c(-c2ccccc2Cl)nc2cc(C(=O)NC(CO)CO)cnc21 | -10.8 |
| COc1cccc(N2CCN(C(=O)CO)CC2=O)c1 | 0.995 |
| CC(CN1CCC2(CC1)N=C(N(C)C)NC2=O)c1ccccc1 (stereo unspecified) | 2.92 |
| CNC(=O)c1nc(CN2CCOC(C(F)(F)F)C2)no1 (stereo unspecified) | -2.08 |
| Cc1cccc(C(C(=O)NCCCc2ccncc2)N(C)C)c1 (stereo unspecified) | -8.38 |

| SMILES | cytotoxicity at 10 µM [%] |
| --- | --- |
| CSCCCN1C[C@H](NC(=O)c2ccc(CO)cc2)[C@@H](C2CC2)C1 | -11.1 |
| O=C(c1coc(CN2CCN(c3ccccc3F)CC2)n1)N1CC=CC1 | -3.06 |
| O=C(NC1CC1)C1CN(Cc2ccc3c(c2)OCCO3)CCN1 (stereo unspecified) | -3.22 |
| CN(CCCc1nccn1C)C(=O)C1CCN(C(=O)C2CC2)CC1 | -4.49 |
| CCOCCCNCc1cc(O)c2cc(C)ccc2n1 | -11.1 |
| Cc1cc(N(C)Cc2ccsc2)n2nc(C)c(C)c2n1 | 1.7 |
| COc1ccc(Cl)cc1NC(=O)CCC1CCCN(Cc2ncon2)C1 (stereo unspecified) | -4.18 |
| CC(C)Cc1nnc(SCC(=O)O)n1-c1ccc(F)cc1F | -6.13 |
| CCc1ccccc1OC1CN(CC2CCOC2)C1 (stereo unspecified) | -25.2 |
| Cc1ocnc1C(=O)N1CCN(C(=O)CC(C)C)[C@@H]2CS(=O)(=O)C[C@@H]21 | 12.2 |
| O=C(c1scc2c1OCCO2)N1CCOC(Cc2ccc(F)cc2)C1 (stereo unspecified) | 1.73 |
| CCOCCN1CCN(C(C)c2nc(C3CC3)no2)CC1 (stereo unspecified) | -4.51 |
| O=C1CC(N(C(=O)c2ccc(F)c(C(F)(F)F)c2)C2CC2)C(=O)N1 (stereo unspecified) | -10.5 |
| Cc1nc(CN2CCCC(NCCOc3cccc(C#N)c3)C2)no1 (stereo unspecified) | -8.36 |
| NC(=O)C1CCN(C(=O)NCc2ccccc2-n2cccn2)C1 (stereo unspecified) | -18.4 |
| CC(NC(=O)N(C)CCCOc1ccccc1)c1nncn1C (stereo unspecified) | -5.4 |
| c1cnn(CC2CCCCN2Cc2nc(-c3ccsc3)no2)c1 (stereo unspecified) | -12.2 |
| CC(C)c1noc(C(C)N2CCN(Cc3nnc(C4CC4)o3)CC2)n1 (stereo unspecified) | -11.9 |
| CC(C)c1n[nH]c(C2CN(CCCS(C)(=O)=O)CCO2)n1 (stereo unspecified) | -11.9 |
| Cc1ccc(CNC(=O)NCCCO)cc1 | -16.2 |
| COc1cc(C(=O)N2CCC(c3n[nH]c(C)n3)CC2)cc(OC)c1C | -10.9 |

| SMILES | cytotoxicity at 10 µM [%] |
| --- | --- |
| Cc1cc(C)n(CC2CN(CC(=O)NC3CCCC3)CCO2)n1 (stereo unspecified) | -4.41 |
| Cc1noc(C)c1CN(C)CCC(=O)N1CCc2sccc2C1 | 0.265 |
| COc1ccc(OCCNCCn2cccn2)cc1 | 2.05 |
| CCN(CC)Cc1nc2c(o1)CN(C(=O)c1ccc3[nH]ccc3c1)C2 | 7.07 |
| COc1ccc(CN2CCO[C@H]3[C@H](OCCN4CCCC4)CC[C@@H]32)cc1 | 0.471 |
| O=C1COC2(CCN(Cc3ccoc3)CC2)CN1CCn1cccn1 | 6.95 |
| Cn1cc(C[C@H]2[C@H](N3CCOCC3)CCN2C2CCOCC2)cn1 | 5.13 |
| COc1ccc(CN2CCn3cc(CN4CCCCC4)nc3C2)cc1 | 4.7 |
| Cc1n[nH]cc1CNC(C)c1cccc(N2CCCC2=O)c1 (stereo unspecified) | 6.05 |
| Cc1ccc(CN2CC(C(=O)NC(C)C)C3(CCOCC3)C2)s1 (stereo unspecified) | 1.12 |
| c1coc(CN2CCC3(CC2)COCCN(CCN2CCCC2)C3)c1 | -7.82 |
| Cc1ccsc1CN1C[C@@H]2CN(Cc3cccnc3)CCO[C@@H]2C1 | 8 |
| Cc1noc([C@H]2C[C@H]3OCC[C@H]3N(Cc3scnc3C)C2)n1 | -73.4 |
| O=C(c1cccs1)N1CCOCC2(C1)CN(c1cccnc1)C(=O)CO2 (stereo unspecified) | 3.36 |
| Cc1noc(C)c1CN1CCO[C@H]2CN(Cc3nccn3C)C[C@H]21 | 2.64 |
| Cc1ncccc1NC(=O)[C@@H]1CC[C@@H]2[C@@H](CCN2Cc2cnn(C)c2)O1 | -0.335 |
| CNC(=O)[C@@H]1CC[C@@H]2[C@@H](CCN2Cc2ccccc2F)O1 | 8.1 |
| O=C(c1ccccc1)N1C[C@H]2CC[C@@H](C1)N(C(=O)CN1CCOCC1)C2 | 9.23 |
